Assay outcomes from PubChem.
ADAM17 inh: ADAM17 inhibitors, primary screen, biochemical, QFRET; actives 0.83% (n = 370,000); Disintegrin and metalloproteinase domain-containing protein 17 (Homo sapiens), P78536; recombinant ADAM17, EDANS/DABCYL FRET peptide cleavage; inhibition, % at 6.95 µM;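 active = inhibition above the mean of compounds lying between control limits plus 3 SD, set per campaign, cut at about 8.5% in these data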;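 note: 0% = DMSO-only wells as the low control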
MPTP inh: mitochondrial permeability transition pore inhibitors, primary screen, biochemical, isolated mouse mitochondria, absorbance; Ca2+ swelling absorbance, 30 min; inhibition, % at 10 µM; actives 1.4% (n = 360,000); AID 602449, 2012;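 active = inhibition of 50% or more, scaled per plate between neutral and stimulator controls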;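 note: 0% = DMSO wells given calcium and 100% = 1 mM EGTA wells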
GRIN3A LBD mod: binders of NR3A ligand-binding domain, primary screen, biophysical, differential scanning fluorimetry, uHTS; Glutamate receptor ionotropic, NMDA 3A (GRIN3A) ligand-binding domain; NR3A LBD differential scanning fluorimetry, Tm shift; 0% = protein alone, 100% = glycine-bound protein; Tm shift relative to glycine control, % at 25 µM; actives 2.5% (n = 340,000);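 active = melting temperature shift of at least 10% of the positive control shift, at one fixed dose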
SKN-1 inh: suppressors of acrylamide-induced Pgst-4::GFP reporter in worms, primary screen, SKN-1 inhibitor project, whole organism, uHTS, GFP/RFP fluorescence ratio, strain VP596; actives 0.49% (n = 360,000); AID 624304, 2012; inhibition, % at 21.8 µM; C. elegans VP596 Pgst-4::GFP/RFP ratio, 24 h;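 active = interference check ratio from 0.5 to 1.5 plus GFP to RFP signal ratio inhibition reaching or exceeding a fixed threshold, cut at about 30% in these data, passing the limit was not always enough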
MT1-MMP act inh: blockers of MT1-MMP proenzyme processing, primary screen, HT1080 RFP-PRO-GFP cells, GFP/RFP fluorescence; Matrix metalloproteinase-14 (Homo sapiens), P50281; GFP/RFP ratio fluorescence, overnight; percent of plate control window, DMSO zero; GFP/RFP ratio change, % at 20 µM; actives 0.061% (n = 360,000); AID 651647, 2012;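 active = GFP/RFP ratio change of at least 30% with cell ATP level not reduced by more than half and red fluorescence within 50% of control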
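Assay system: HT1080 cells carrying an RFP-PRO-GFP reporter | Dosing: Single dose of 20 µM compound, 1% DMSO final | Incubation: Cells overnight before dosing, compound overnight, 37 °C, 5% CO2 | Evaluation: GFP/RFP fluorescence ratio | Control set: DMSO and RFP-L50D-GFP cell wells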
ADAM10 inh: human ADAM10 inhibitors, primary screen, biochemical, QFRET, HTS. recombinant ADAM10, EDANS/DABCYL FRET peptide cleavage, 3 h. inhibition, % at 7 µM. actives 0.62% (n = 370,000). Disintegrin and metalloproteinase domain-containing protein 10 (Homo sapiens), O14672;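 active = inhibition above a per-campaign cutoff equal to the mean of compounds falling between control-based bounds plus 3 SD, cut at about 20% in these data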;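 note: 0% = DMSO wells while the 100% control is not disclosed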
Target sequence (O14672 214-748 limits assumed): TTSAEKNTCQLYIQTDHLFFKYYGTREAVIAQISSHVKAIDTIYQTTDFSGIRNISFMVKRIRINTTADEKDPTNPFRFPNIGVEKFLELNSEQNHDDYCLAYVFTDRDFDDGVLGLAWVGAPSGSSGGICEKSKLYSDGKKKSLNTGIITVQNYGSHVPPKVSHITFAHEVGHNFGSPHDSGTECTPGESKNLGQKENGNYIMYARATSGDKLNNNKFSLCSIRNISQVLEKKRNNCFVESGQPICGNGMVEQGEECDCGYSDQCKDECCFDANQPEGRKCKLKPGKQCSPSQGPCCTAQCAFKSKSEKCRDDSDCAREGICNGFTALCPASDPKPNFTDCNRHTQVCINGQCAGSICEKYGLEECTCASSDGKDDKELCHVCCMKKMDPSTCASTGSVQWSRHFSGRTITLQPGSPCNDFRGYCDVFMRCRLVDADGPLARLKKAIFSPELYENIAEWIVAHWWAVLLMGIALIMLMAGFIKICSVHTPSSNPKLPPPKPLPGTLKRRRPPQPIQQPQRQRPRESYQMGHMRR
MPTP counter: fluorescence retest of MPTP screen hits in isolated mitochondria, single concentration | inhibition, % at 10 µM | membrane potential, Rhodamine 123 fluorescence | shares compounds with MPTP inh | actives 78% (n = 5,000); in the data active = inhibition above about 22%;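 note: 0% = DMSO vehicle and 100% = positive control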
* hit, by the source's call; i = inactive; nt = no result shown. A selection: hits, their analogues and other compounds. The true share with any hit is near 4.7%.

SMILES | ADAM17 inh | MPTP inh | GRIN3A LBD mod | SKN-1 inh | MT1-MMP act inh | ADAM10 inh | MPTP counter
CCCCS(=O)(=O)Nc1ccc2cn[nH]c2c1 | -2.1 | -1.1 | 0.8 | 7.8 | 3.4 | -7.2 | nt
Cc1ccc(NC(=O)CN(C)C(=O)c2ccc(NS(=O)(=O)c3cccc([N+](=O)[O-])c3)cc2)cc1 | 1.8 | -0.3 | -4.4 | -1.4 | 2.4 | -1.6 | nt
CN(C)C(=O)CCc1ccc2c3c([nH]c2c1)[C@]1(CCc2ccccc2)[C@@H](C(=O)N2CCCCC2)C[C@H](CC(=O)NCc2ccco2)C(=O)N1CC3 | 0.7 | -1.8 | 2.1 | 18.6 | -0.5 | -13.8 | nt
Cc1cc(NC(=O)CSc2nnc3c(C)cc4c(C)ccc(C)c4n23)no1 | -2.0 | -1.5 | 2.2 | 0.5 | -2.1 | -5.3 | nt
Cc1ccccc1NC(=S)N(Cc1cccs1)C1CCCCC1 | -1.7 | 0.1 | -0.4 | -1.8 | 0.0 | 4.9 | nt
O=C(Nc1ccccc1)Nc1cccc(Cl)c1 | 3.9 | 95.7* | 29.1* | 10.0 | -2.1 | 0.8 | 87.1*
CCOc1ccc(C(=O)COC(=O)c2cc([N+](=O)[O-])ccc2N2CCOCC2)cc1 | 2.6 | -1.4 | 2.2 | 4.0 | -3.0 | -6.2 | nt
O=C(NC1CCCc2ccccc21)C1CCN(S(=O)(=O)c2ccccc2)CC1 (configuration not stated) | -0.8 | 0.5 | -0.7 | 4.1 | 2.4 | -7.6 | nt
COc1cccc(NC(=O)Cc2nnc(SCC(=O)NC(C)c3ccccc3)n2C)c1 (configuration not stated) | -2.2 | 2.0 | -1.3 | -3.4 | 1.6 | 4.3 | nt
CCCCCCCn1c(=N)n(CC(=O)c2ccco2)c2ccccc21 | 3.6 | 82.9* | -2.0 | 11.7 | -18.3 | -0.1 | 40.6*
O=C(Nc1cc(C(F)(F)F)cc(C(F)(F)F)c1)Nc1cnn(-c2ccc([N+](=O)[O-])cc2)c1C(F)(F)F | -3.4 | 88.0* | -4.4 | -6.0 | -14.3 | -1.5 | 63.2*
CCN(c1ccccc1)S(=O)(=O)c1ccc(C(=O)NC2CCN(Cc3ccccc3)CC2)cc1 | nt | 65.7* | 2.4 | 5.3 | 14.5 | nt | 63.8*
O=C(/C=C/c1cccs1)c1ccc(NC(=O)c2cccc(Br)c2)cc1 | 3.8 | 54.0* | 27.1* | 21.9 | -3.9 | 4.6 | 62.3*
Cc1ccccc1OCCC(=O)Nc1ccc(F)c(Cl)c1 | 3.7 | 84.9* | -2.0 | 0.7 | 3.6 | 7.7 | 85.0*
CCCC(=O)Nc1ccc(C(=O)Nc2cc(C(F)(F)F)ccc2Cl)cc1 | 2.9 | -4.8 | -0.6 | 13.8 | -0.5 | 4.7 | nt
Oc1ccc(CCNc2ncnc3ccc(Cl)cc23)cc1 | -5.6 | 95.2* | -30.2 | 16.8 | -4.5 | -4.9 | 97.0*
COc1ccc(NC(=O)CSc2ncccc2C(=O)OC(C)C)cc1OC | 3.7 | 70.8* | 0.0 | -12.8 | 14.4 | -3.7 | 60.3*
COc1ccc(-c2cc(=O)c3c(O)c(OC)c(OC)c(OC)c3o2)cc1 | -2.9 | -1.5 | -0.2 | 6.8 | -3.0 | -3.5 | nt
COC(=O)c1ccc(-c2ccc3c(c2)[C@]2(CCC[C@@H](OCc4ccccc4)[C@@H]2NC(=O)CCc2ccccc2)C(=O)N3Cc2ccccc2)cc1 | -20.9 | nt | nt | nt | nt | -114.8 | nt
S=c1nc2ccccc2c2nc(-c3ccccc3Cl)[nH]n12 | 2.7 | 1.5 | -2.5 | 24.5 | 8.9 | 7.4 | nt
OCCN(CCO)c1ccc2ccccc2c1 | -271.8 | -2.3 | 2.4 | -11.4 | 4.3 | i | nt
Cc1cccc(NC(=O)c2ccc(N3CCOCC3)c([N+](=O)[O-])c2)n1 | -0.5 | 1.4 | -1.5 | 15.2 | 1.5 | 6.6 | nt
CC12C(=O)N(c3ccccn3)C(=O)C1C1C=CC2C1 (configuration not stated) | 1.7 | -1.7 | -0.6 | 0.9 | -2.1 | -7.7 | nt
O=C(NC1CCCCC1)c1cc2ccccc2cc1O | -3.8 | 114.9* | -1.3 | 0.0 | -1.2 | -8.0 | 49.3*
COc1ccc(C(=O)/C(C#N)=N/Nc2ccc([N+](=O)[O-])cc2)cc1 | -5.3 | 99.9* | 16.9* | 8.1 | 15.6 | -11.2 | 86.5*
